Converted amounts (≈) assume the structure as drawn. The source made the active and inactive calls.
Experiments:
[1] = test system: Human immunodeficiency virus 1; test: Antiviral activity against HIV1 3B in human MT4 cells assessed as protection against virus-induced cytopathogenicity by MTT assay; type: functional, organism-based; details: Human immunodeficiency virus 1, 3B
In short: (§1)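 MT-4 cells at 6 × 10^5 cells/mL, mock- or virus-infected with HIV-1 IIIB or HIV-2 ROD at 100-300 CCID50, with serial 5-fold compound dilutions in triplicate. After 5 days, viability read by MTT at 540 and 690 nm, using the median OD of three wells. EC50 = 50% protection from viral cytopathic effect; CC50 = 50% reduction of OD540 in mock-infected cells. SI = CC50/EC50; mean ± SD of ≥2 experiments.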

[2] = Selectivity index, ratio of CC50 for human MT4 cells to EC50 for HIV2 ROD; type: toxicity, cell-based; details: read-out: Ratio CC50/EC50; in short: as §1
[3] = test system: Human immunodeficiency virus 2; test: Antiviral activity against HIV2 ROD in human MT4 cells assessed as protection against virus-induced cytopathogenicity by MTT assay; type: functional, organism-based; details: Human immunodeficiency virus 2, ISOLATE ROD; in short: as §1
[4] = Cytotoxicity against human MT4 cells by MTT assay; type: cell-based; in short: as §1
[5] = Selectivity index, ratio of CC50 for human MT4 cells to EC50 for HIV1 3B; type: toxicity, cell-based; details: read-out: Ratio CC50/EC50; in short: as §1
[6] = Selectivity index, ratio of CC50 for TNF-alpha-stimulated human U1 cells to EC50 for HIV1; type: toxicity, cell-based; details: read-out: Ratio CC50/EC50
In short: (§2)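 OM-10.1 or U1 cells at 5 × 10⁵ cells/mL were preincubated with compound for 2 h, then stimulated with TNF-α 1 ng/mL or PMA 0.02 μM. After 2 days at 37 °C, supernatant p24 was measured by ELISA for EC50, and parallel cultures were read by MTT for CC50. SI = CC50/EC50. Mean ± SD of at least three experiments.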

[7] = Selectivity index, ratio of CC50 for TNF-alpha-stimulated human OM10.1 cells to EC50 for HIV1; type: toxicity; details: read-out: Ratio CC50/EC50; in short: as §2
[8] = Selectivity index, ratio of CC50 for human MT4 cells to EC50 for HIV1 3B mutant; type: toxicity, cell-based; details: read-out: Ratio CC50/EC50
In short: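 SI = CC50 in mock-infected MT-4 cells (MTT, 5 days) divided by EC50 against the selected mutant in the MT-4 MTT cytopathicity assay.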

[9] = Cytotoxicity against TNF-alpha-stimulated human U1 cells by MTT assay; type: cell-based
In short: (§3)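 Latently infected OM-10.1 and U1 cells at 5 × 10^5 cells/mL preincubated 2 h with or without compound, then stimulated with TNF-α 1 ng/mL or PMA 0.02 μM. After 2 days at 37 °C, p24 in supernatant measured by ELISA; viability assessed in parallel by MTT. EC50 = 50% reduction of p24; mean ± SD of ≥3 experiments.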

[10] = Selectivity index, ratio of CC50 for human MT4 cells to EC50 for HIV1 3B mutant after 60 passage resistance selection by MTT assay; type: toxicity, cell-based; details: read-out: Ratio CC50/EC50
[11] = Cytotoxicity against TNF-alpha-stimulated human OM10.1 cells by MTT assay; type: cell-based; in short: as §3
[12] = Cytotoxicity against human PBMC by MTT assay; type: cell-based; details: in the assay text read “trypan blue exclusion method” for “MTT assay”
In short: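 Cytotoxicity in PHA-stimulated PBMCs read by trypan blue exclusion; CC50 = concentration reducing viability of mock-infected cells by 50%. Mean ± SD of at least two experiments.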

[13] = Selectivity index, ratio of CC50 for human Jurkat cells to EC50 for HIV1; type: toxicity, cell-based; details: read-out: Ratio CC50/EC50
[14] = test system: Human immunodeficiency virus 1; test: Antiviral activity against HIV1 in human U1 cells assessed as inhibition of PMA-stimulated viral expression measured by p24 production; type: functional, organism-based; details: Human immunodeficiency virus 1, U1; in short: as §3
[15] = Cytotoxicity against PMA-stimulated human OM10.1 cells by MTT assay; type: cell-based; in short: as §3
[16] = test system: Human immunodeficiency virus 1; test: Antiviral activity against HIV1 3B in human […] cells assessed as inhibition of p24 production; type: functional, organism-based; details: Human immunodeficiency virus 1, 3B
In short: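 Chronically infected HuT-78 cells washed with PBS and pelleted three times, then 200000 cells per 1 mL seeded with test compound at set concentrations. Grown 44 h; supernatant p24 measured by ELISA. EC50 = 50% reduction of p24 production; mean ± SD of at least three separate experiments. Nevirapine and ritonavir included as controls.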

[17] = test system: Human immunodeficiency virus 1; test: Antiviral activity against HIV1 in human Jurkat cells assessed as inhibition of GFP expression by flow cytometry; details: Human immunodeficiency virus 1, Jurkat
[18] = test system: Human immunodeficiency virus 1; test: Antiviral activity against HIV1 3B in human MT4 cells assessed as inhibition of p24 protein production measured delay in infection up to 10 hrs by time-of addition experiment; type: functional, organism-based
In short: (§4)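 Time-of-addition assay. MT-4 cells infected with HIV-1 IIIB at moi 0.5 to synchronize replication. Compounds added at various times from 0 to 25 h post-infection; p24 antigen in supernatant measured by ELISA at 31 h p.i. Reference drugs AZT and ritonavir were given at 100× their MT-4/MTT IC50.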

[19] = Selectivity index, ratio of CC50 for human PBMC to EC50 for HIV1
In short: (§5)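 PBMCs from healthy donors isolated by density centrifugation and stimulated 3 days with PHA. Blasts washed, plated at 2 × 10^5 per well with serial compound dilutions and infected with HIV at 1000 CCID50/mL. Medium and compound refreshed at day 4; p24 in supernatant measured by ELISA at day 7. EC50 = 50% inhibition of p24; SI = CC50/EC50.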

[20] = Cytotoxicity against human HuT78 by MTT assay; type: cell-based; details: HuT78 cells
In short: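 Chronically infected HuT-78 cells; CC50 defined as the concentration reducing cell viability by 50%, measured by the MTT method. Mean ± SD of at least three separate experiments.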

[21] = test system: Human immunodeficiency virus 1; test: Antiviral activity against HIV1 3B mutant in human MT4 cells assessed as protection against virus-induced cytopathogenicity after 60 passage resistance selection by MTT assay; type: functional, organism-based; details: Human immunodeficiency virus 1, 3B
In short: (§6)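 Virus added at 100-300 CCID50 to MT-4 cells (6 × 10⁵ cells/mL) together with serial 5-fold compound dilutions, triplicate wells. Viability read by MTT after 5 days at 540 and 690 nm, using the median OD of three wells. EC50 is the concentration giving 50% protection from virus-induced cytopathic effect. Mean ± SD of at least two experiments.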

[22] = test system: Human immunodeficiency virus 1; test: Antiviral activity against HIV1 3B in human MT4 cells assessed as inhibition of p24 protein production measured delay in infection up to 18 hrs by time-of addition experiment; type: functional, organism-based; details: in the assay text read “up to 10 hrs” for “up to 18 hrs”; in short: as §4
[23] = test system: Human immunodeficiency virus 1; test: Antiviral activity against HIV1 in human OM10.1 cells assessed as inhibition of PMA-stimulated viral expression measured by p24 production; type: functional, organism-based; in short: as §3
[24] = Selectivity index, ratio of CC50 for PMA-stimulated human OM10.1 cells to EC50 for HIV1; type: toxicity; details: read-out: Ratio CC50/EC50; in short: as §2
[25] = test system: Human immunodeficiency virus 1; test: Antiviral activity against HIV1 in human OM10.1 cells assessed as inhibition of TNF-alpha-stimulated viral expression measured by p24 production; type: functional, organism-based; in short: as §3
[26] = Cytotoxicity against human Jurkat cells by MTT assay; type: cell-based
C8166T = test: Antiviral activity against integrase deficient Simian virus 40/HIV-1 chimera (n/N.Tag.oriT) virus in human C8166T cells assessed as inhibition of viral replication; type: functional, cell-based
In short: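 C8166 T-cells were infected with HIV-1 NL4.3 or N/N.Tag.oriT and exposed to a range of compound concentrations. p24 in the supernatant was measured relative to untreated controls (100%). Toxicity was read in parallel by MTT.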

[27] = Selectivity index, ratio of CC50 for PMA-stimulated human U1 cells to EC50 for HIV1; type: toxicity, cell-based; details: read-out: Ratio CC50/EC50; in short: as §2
[28] = Cytotoxicity against PMA-stimulated human U1 cells by MTT assay; type: cell-based; in short: as §3
[29] = test system: Human immunodeficiency virus 1; test: Antiviral activity against HIV1 in human HeLa cells assessed as inhibition of Tat-mediated transcription after 24 hrs by LTR-driven luciferase reporter assay; type: functional, organism-based
In short: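 HeLa clone carrying an HIV-1 LTR-luciferase reporter, activated with subsaturating Tat or left without Tat for basal promoter activity. Cells incubated with increasing compound concentrations; luciferase measured in cell lysates 24 h after treatment. Controls were DMSO vehicle, untreated cells and flavopiridol at 10 μM.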

[30] = test system: Human immunodeficiency virus 1; test: Antiviral activity against HIV1 3B in human MT4 cells assessed as inhibition of p24 protein production measured delay in infection up to 5 hrs by time-of addition experiment; type: functional, organism-based; details: in the assay text read “up to 10 hrs” for “up to 5 hrs”; in short: as §4
[31] = test system: Human immunodeficiency virus 1; test: Antiviral activity against HIV1 3B mutant in human MT4 cells assessed as protection against virus-induced cytopathogenicity by MTT assay; type: functional, organism-based; details: Human immunodeficiency virus 1, 3B; in short: as §6
[32] = test system: Human immunodeficiency virus 1; test: Antiviral activity against HIV1 in human U1 cells assessed as inhibition of TNF-alpha-stimulated viral expression measured by p24 production; type: functional, organism-based; details: Human immunodeficiency virus 1, U1; in short: as §3
[33] = test system: Human immunodeficiency virus 1; test: Antiviral activity against HIV1 in human PBMC assessed as inhibition of p24 protein production by MTT assay; type: functional, organism-based; details: in the assay text read “by ELISA” for “by MTT assay”; in short: as §5

Cn1cc(C(=O)O)c(=O)c2ccc(N3CCN(c4ccccn4)CC3)nc21
EC50 [1]: 0.62 µg/mL (≈ 1.7 µM) | selectivity ratio [2]: 18 | EC50 [3]: 0.55 µg/mL (≈ 1.51 µM) | CC50 [4]: 9.93 µg/mL (≈ 27.2 µM) | selectivity ratio [5]: 16

Cn1cc(C(=O)O)c(=O)c2ccc(N3CCN(c4nc5ccccc5s4)CC3)nc21
selectivity ratio [6]: 330 | selectivity ratio [7]: 422 | EC50 [1]: 0.03 µg/mL (≈ 0.0712 µM) | selectivity ratio [8]: 1280 | CC50 [9]: 0.99 µg/mL (≈ 2.35 µM) | selectivity ratio [10]: 1420 | CC50 [11]: 1.27 µg/mL (≈ 3.01 µM) | CC50 [12]: 10.3 µg/mL (≈ 24.5 µM) | selectivity ratio [13]: 44 | EC50 [14]: 0.002 µg/mL (≈ 0.00475 µM) | CC50 [15]: 0.75 µg/mL (≈ 1.78 µM) | EC50 [16]: 0.032 µg/mL (≈ 0.0759 µM) | EC50 [17]: 0.34 µg/mL (≈ 0.807 µM) | selectivity ratio [2]: 522 | Activity [18]: Active | Ratio CC50/EC50 [19]: 17 | CC50 [20]: > 10 µg/mL | EC50 [21]: 0.017 µg/mL (≈ 0.0403 µM) | Activity [22]: Active | EC50 [23]: 0.004 µg/mL (≈ 0.00949 µM) | EC50 [3]: 0.02 µg/mL (≈ 0.0475 µM) | selectivity ratio [24]: 189 | EC50 [25]: 0.003 µg/mL (≈ 0.00712 µM) | CC50 [4]: 12.1 µg/mL (≈ 28.6 µM) | CC50 [26]: 15.1 µg/mL (≈ 35.9 µM) | Activity (C8166T): Active | selectivity ratio [27]: 1330 | CC50 [28]: 2.67 µg/mL (≈ 6.33 µM) | Activity [29]: Dose-dependent effect | Activity [30]: Active | EC50 [31]: 0.019 µg/mL (≈ 0.0451 µM) | EC50 [32]: 0.003 µg/mL (≈ 0.00712 µM) | EC50 [33]: 0.6 µg/mL (≈ 1.42 µM) | selectivity ratio [5]: 457

Cn1cc(C(=O)O)c(=O)c2ccc(N3CCN(c4nccs4)CC3)nc21
EC50 [1]: 3.15 µg/mL (≈ 8.48 µM) | selectivity ratio [2]: > 136 | EC50 [3]: 0.922 µg/mL (≈ 2.48 µM) | CC50 [4]: > 125 µg/mL | selectivity ratio [5]: > 40

Cn1cc(C(=O)O)c(=O)c2ccc(N3CCN(c4cccc(C(F)(F)F)c4)CC3)nc21
EC50 [1]: > 0.41 µg/mL | selectivity ratio [2]: < 1 | EC50 [3]: > 0.41 µg/mL | CC50 [4]: 0.41 µg/mL (≈ 0.948 µM) | selectivity ratio [5]: < 1

From ChEMBL document CHEMBL1156788, “A 1,8-naphthyridone derivative targets the HIV-1 Tat-mediated transcription and potently inhibits the HIV-1 replication” (J Med Chem, 2010)
